Consider 5 compounds from ChEMBL document CHEMBL3228003, “Synthesis of angiotensin II analogues by incorporating beta-homotyrosine or beta-homoisoleucine residues” (J Med Chem, 1979).

SMILES strings stand for the structures.

Data set [1] in a line: Stability of the compound assessed as microsomal leucine aminopeptidase (unknown origin)-mediated liberation of sarcosine, arginine and valine after 2 hrs by TLC analysis. It is filed as ADME, Homo sapiens. Summed up: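 Peptide (2 mg) in 0.4 mL of 0.5 mol Tris, pH 8.5, plus 0.1 mL of 0.025 mol MnCl2, was incubated at 37 °C with 0.2 mg of microsomal leucine aminopeptidase (25 units/1.83 mg). Acetic acid was added and the mixture lyophilized. Liberated amino acids were detected by TLC and amino acid analysis.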

The species entered for data set [2] is Rattus norvegicus. The experiment in a line: Effect on pressor activity in vagotomized and ganglion-blocked rat assessed as duration of action. It is filed as functional. Summed up: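 Single-injection pressor test in vagotomized, ganglion-blocked rats. Duration of action runs from peptide injection until blood pressure returns to control values.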
The species entered for data set [3] is Rattus norvegicus. Put plainly: Effect on pressor activity in vagotomized and ganglion-blocked rat relative to angiotensin 2. It is filed as functional. Summed up:
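Pressor response was measured in vagotomized, ganglion-blocked rats by the single-injection procedure. Activity is expressed as a percentage of the pressor activity of angiotensin II, with n injections per value.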

The species entered for data set [4] is Rattus norvegicus. The experiment in a line: Effect on pressor activity in vagotomized and ganglion-blocked rat assessed as duration of action relative to angiotensin 2. Format: functional. Summed up:
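Vagotomized, ganglion-blocked rats received single injections. Duration of action, timed from injection until blood pressure returns to control levels, is compared against an equipressor dose of angiotensin II given by the same procedure.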

Data set [5] can be described thus: Stability of the compound assessed as beef pancreas alpha-chymotrypsin-mediated drug degradation up to 3 hrs by TLC analysis. Format: ADME, Bos taurus. Conditions: cattle, isolated protein. The gist of the method: (§1)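 Peptide (5 mg) in 0.5 mL of 0.1 mol ammonium acetate buffer, pH 7.5, was incubated at 37 °C with 0.4 mg of thrice-crystallized bovine pancreatic α-chymotrypsin suspended in buffer. The reaction was stopped with acetic acid, the mixture lyophilized, and fragments checked by TLC on cellulose in suitable solvents.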

Data set [6] in a line: Stability of the compound assessed as microsomal leucine aminopeptidase (unknown origin)-mediated liberation of aspartic acid from position 1 after 5 mins by TLC analysis.
Data set [7] in a line: Stability of the compound assessed as beef pancreas alpha-chymotrypsin-mediated drug degradation into 2 tetrapeptides after 15 to 20 mins by TLC analysis. It is filed as ADME, Bos taurus. To be noted: cattle, isolated protein. Summed up:
as §1

As to `CC[C@H](C)[C@H](NC(=O)[C@H](Cc1ccc(O)cc1)NC(=O)[C@@H](NC(=O)[C@H](CCCNC(=N)N)NC(=O)CNC)C(C)C)C(=O)N[C@@H](Cc1cnc[nH]1)C(=O)N1CCC[C@H]1C(=O)N[C@@H](Cc1ccccc1)C(=O)O`, the Stability result in data set [1] is “Stable”.

On to `CC[C@H](C)[C@H](NC(=O)C[C@H](Cc1ccc(O)cc1)NC(=O)[C@@H](NC(=O)[C@H](CCCNC(=N)N)NC(=O)CNC)C(C)C)C(=O)N[C@@H](Cc1cnc[nH]1)C(=O)N1CCC[C@H]1C(=O)N[C@@H](Cc1ccccc1)C(=O)O`, for which the Time in data set [2] is 5.5 min; in data set [4], 5.2 min. Also, in data set [3], the Activity is listed as 1.98%. Also, the Stability entry in data set [1] and in data set [5] was “Stable” throughout.

For `CC[C@H](C)[C@@H](CC(=O)N[C@@H](Cc1cnc[nH]1)C(=O)N1CCC[C@H]1C(=O)N[C@@H](Cc1ccccc1)C(=O)O)NC(=O)[C@H](Cc1ccc(O)cc1)NC(=O)[C@@H](NC(=O)[C@H](CCCNC(=N)N)NC(=O)[C@@H](N)CC(=O)O)C(C)C`, the results for the Time in data set [2] and in data set [4] were 6.7 min and 6.3 min, respectively. The same compound returned an Activity in data set [3] of 2.82%. Also, the results for the Stability entry in data set [5] and in data set [6] were “Stable” and “Unstable”, respectively.

For `CC[C@H](C)[C@@H](CC(=O)N[C@@H](Cc1cnc[nH]1)C(=O)N1CCC[C@H]1C(=O)N[C@@H](Cc1ccccc1)C(=O)O)NC(=O)[C@H](Cc1ccc(O)cc1)NC(=O)[C@@H](NC(=O)[C@H](CCCNC(=N)N)NC(=O)CNC)C(C)C`, the values for the Time in data set [2] and in data set [4] were 4.7 min and 5.3 min, respectively. In addition, the Activity in data set [3] turned out to be 29.2%. Also, the Stability entry in data set [1] and in data set [5] was “Stable” in each case.

As to `CC[C@H](C)[C@H](NC(=O)[C@H](Cc1ccc(O)cc1)NC(=O)[C@@H](NC(=O)[C@H](CCCNC(=N)N)NC(=O)[C@@H](N)CC(=O)O)C(C)C)C(=O)N[C@@H](Cc1cnc[nH]1)C(=O)N1CCC[C@H]1C(=O)N[C@@H](Cc1ccccc1)C(=O)O` [ANGIOTENSIN II], the Stability entry in data set [7] and in data set [6] was “Unstable” in each case.
